Assay results from paper PMC7938327 (Journal of medicinal chemistry, 2017).
Entries after “also recorded” stand apart in the source; their conditions may differ.

Key:
human recombinant ATX [1] = target: T1, human recombinant ATX (Homo sapiens, UniProt Q13822); test: ATX lysophospholipase D activity, FS-3 hydrolysis; assay type: biochemical; conditions: for mechanism: FS-3 0 to 10 μM, inhibitor 0, 0.5 × IC50 or 2 × IC50, best global fit; for ATX inhibitory activity (in words): FS-3 substrate
human recombinant ATX [2] = target: T1, human recombinant ATX; test: ATX nucleotide pyrophosphatase activity, pNP-TMP hydrolysis; assay type: biochemical; conditions: 1 mM pNP-TMP, 4 nM ATX, compound 0 to 1 μM
Method in brief: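 Human recombinant FLAG-tagged ATX was expressed in Sf9 insect cells and purified on anti-FLAG resin. Absorbance at 405 nm was read every 2 min for 1 h.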

[3] = tested on: A2058 human melanoma cells; test: ATX-mediated in vitro invasion assay; assay type: cell-based; conditions: exogenous LPC and recombinant ATX; for inhibition of A2058 cell invasion, screen at 10 μM: compared with 30; for inhibition of A2058 cell invasion (in words): dose–response
[4] = In vitro stability in 4T1 cell culture by LC-MS; assay type: in vitro ADME, mouse; conditions: 40 h of exposure to 4T1 cells
LPA1 = LPA1 (Homo sapiens, UniProt Q92633); test: LPA-mediated Ca2+ mobilization, LPA1 RH7777 cells; assay type: cell-based; conditions: LPA1-elicited Ca2+ responses
Chain of LPA1 (Q92633 whole entry, species assumed): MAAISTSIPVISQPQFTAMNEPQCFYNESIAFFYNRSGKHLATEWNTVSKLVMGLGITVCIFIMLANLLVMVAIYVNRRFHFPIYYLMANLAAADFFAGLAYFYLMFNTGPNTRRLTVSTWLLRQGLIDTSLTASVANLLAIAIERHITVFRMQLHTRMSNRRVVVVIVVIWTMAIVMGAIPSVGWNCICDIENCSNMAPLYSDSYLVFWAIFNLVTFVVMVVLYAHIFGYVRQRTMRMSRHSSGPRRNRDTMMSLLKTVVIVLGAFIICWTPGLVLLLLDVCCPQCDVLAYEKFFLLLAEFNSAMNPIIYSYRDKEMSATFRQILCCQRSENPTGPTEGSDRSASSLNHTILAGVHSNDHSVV
Method in brief: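 Rat hepatoma RH7777 cells stably expressing LPA1 were seeded at 5 × 10^4 per well on poly-L-lysine, left overnight, then serum-deprived 4 h in HEPES-Krebs buffer pH 7.4. Cells were loaded 30 min with 4.5 μg/mL Fura-2AM plus 0.45% Pluronic F-127. […] The 340/510 and 380/510 nm ratio was read every 3.42 s for 70 s, normalized to LPA Emax, and fitted by variable-slope regression for IC50.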

[5] = tested on: 4T1-TaxR cancer stem-like cells (mammospheres); test: 4T1-TaxR mammosphere viability with paclitaxel; assay type: cell-based, mouse

pNP-TMP inhibition (human recombinant ATX [2])	ATX inhibitory activity (in words) (human recombinant ATX [1])	Molecule	other results
none		O=C(Nc1ccc(F)c(F)c1)c1cc(S(=O)(=O)N2CCOCC2)c(Cl)cc1Cl [Compound 3a, 2,4-Dichloro-N-(3,4-difluorophenyl)-5-(morpholinosulfonyl)-benzamide]	fold IC50 improvement relative to parent compound 3 (human recombinant ATX [1]; ATX, FS-3): 4 fold; mechanism (human recombinant ATX [1]): competitive; inhibition of A2058 cell invasion, screen at 10 μM [3]: as effective as 30; inhibition of A2058 cell invasion (in words) [3]: inhibit ATX-dependent invasion; also recorded: dose dependently decreased A2058 cell invasion
none		COC(=O)c1c(F)cc(NC(=O)c2cc(S(=O)(=O)N3CCOCC3)c(Cl)cc2Cl)cc1F [Compound 3i, Methyl 4-(2,4-Dichloro-5-(morpholinosulfonyl)benzamido)-2,6-difluorobenzoate]	
none	lost their ATX inhibitory activity	O=S(=O)(Nc1cc(S(=O)(=O)N2CCOCC2)c(Cl)cc1Cl)c1cccc(F)c1 [Compound 19]	
none	lost their ATX inhibitory activity	O=S(=O)(Nc1cc(F)c(F)c(F)c1)c1cc(S(=O)(=O)N2CCOCC2)c(Cl)cc1Cl [Compound 23, 2,4-Dichloro-5-(morpholinosulfonyl)-N-(3,4,5-trifluorophenyl)-benzenesulfonamide]	
none		O=S(=O)(c1cc(CNc2cc(F)c(F)c(F)c2)c(Cl)cc1Cl)N1CCOCC1 [Compound 11, N-(2,4-Dichloro-5-(morpholinosulfonyl)benzyl)-3,4,5-trifluoroani-line]	
none	failed to inhibit ATX	O=S(=O)(c1cc(-c2nc3cc(F)c(F)cc3[nH]2)c(Cl)cc1Cl)N1CCOCC1 [Compound 8, 4-((2,4-Dichloro-5-(5,6-difluoro-1H-benzo[d]imidazol-2-yl)-phenyl)sulfonyl)-morpholine]	
none		CN1CCN(S(=O)(=O)c2cc(C(=O)Nc3cc(F)c(F)c(F)c3)c(Cl)cc2Cl)CC1 [Compound 28a, 2,4-Dichloro-5-((4-methylpiperazin-1-yl)sulfonyl)-N-(3,4,5-trifluorophenyl)-benzamide]	
none	completely lost ATX inhibitory activity	O=C(Nc1cc(F)c(F)c(F)c1)c1cc(NN2CCOCC2)c(Cl)cc1Cl [Compound 25, 2,4-Dichloro-5-(morpholinoamino)-N-(3,4,5-trifluorophenyl)-benzamide]	
none		CN1CCN(S(=O)(=O)c2cc(C(=S)Nc3cc(Cl)c(F)c(Cl)c3)c(Cl)cc2Cl)CC1 [Compound 29, 2,4-Dichloro-N-(3,5-dichloro-4-fluorophenyl)-5-((4-methylpipera-zin-1-yl)sulfonyl)-benzothioamide]	
none	inactive	O=S(=O)(c1cc(CNc2ccc(F)c(F)c2)c(Cl)cc1Cl)N1CCOCC1 [Compound 10, N-(2,4-Dichloro-5-(morpholinosulfonyl)benzyl)-3,4-difluoroani-line]	
none	lost their ATX inhibitory activity	O=S(=O)(c1cc(N(S(=O)(=O)c2cccc(F)c2)S(=O)(=O)c2cccc(F)c2)c(Cl)cc1Cl)N1CCOCC1 [Compound 20]	
none		O=C(Nc1cccc(F)c1)c1cc(S(=O)(=O)N2CCOCC2)c(Cl)cc1Cl [Compound 3, 2,4-Dichloro-N-(3-fluorophenyl)-5-(morpholinosulfonyl)-benzamide]	mechanism (human recombinant ATX [1]): competitive; in vitro stability (in words) [4]: significant stability
none		N#Cc1c(F)cc(NC(=O)c2cc(S(=O)(=O)N3CCOCC3)c(Cl)cc2Cl)cc1F [Compound 3h, 2,4-Dichloro-N-(4-cyano-3,5-difluorophenyl)-5-(morpholinosulfonyl)benzamide]	
none	poorly active	COc1cc(NC(=O)c2cc(S(=O)(=O)N3CCOCC3)c(Cl)cc2Cl)cc(OC)c1OC [Compound 3e, 2,4-Dichloro-5-(morpholinosulfonyl)-N-(3,4,5-trimethoxyphenyl)-benzamide]	
none		O=C(Nc1cc(Cl)c(F)c(Cl)c1)c1cc(S(=O)(=O)N2CCOCC2)c(Cl)cc1Cl [Compound 3g, 2,4-Dichloro-N-(3,5-dichloro-4-fluorophenyl)-5-(morpholinosulfonyl)benzamide]	fold higher potency of 3g over 3f (human recombinant ATX [1]; ATX, FS-3): 2 fold; mechanism (human recombinant ATX [1]): competitive; antagonist activity at LPA1 (in words) (LPA1): exhibited antagonist activity; also recorded: effective in antagonizing LPA1-elicited Ca^2+ responses
none	lost their ATX inhibitory activity	O=S(=O)(Nc1cccc(F)c1)c1cc(S(=O)(=O)N2CCOCC2)c(Cl)cc1Cl [Compound 22, 2,4-Dichloro-N-(3-fluorophenyl)-5-(morpholinosulfonyl)-benzenesulfonamide]	
none		O=C(Nc1cc(F)c(F)c(F)c1Br)c1cc(S(=O)(=O)N2CCOCC2)c(Cl)cc1Cl [Compound 5, N-(2-Bromo-3,4,5-trifluorophenyl)-2,4-dichloro-5-(morpholinosulfonyl)benzamide]	
none	only very weak potency	CN(C(=O)c1cc(S(=O)(=O)N2CCOCC2)c(Cl)cc1Cl)c1cccc(F)c1 [Compound 9, 2,4-Dichloro-N-(3-fluorophenyl)-N-methyl-5-(morpholinosulfonyl)benzamide]	
		CCCCCCCCCCCCCCCc1ccc(CP(=O)(O)O)cc1 [compound 30, (4-pentadecylbenzyl)phosphonic acid, reference compound]	resensitization of cancer stem-like cells to PT (in words) ([5]; 4T1-TaxR cells): effectively resensitized; further reduction of cell viability compared to PT alone ([5]; 4T1-TaxR mammospheres, PT 100 nM, compound 5 μM, 3 days): 25–30%
none		CN1CCN(S(=O)(=O)c2cc(C(=O)Nc3cc(Cl)c(F)c(Cl)c3)c(Cl)cc2Cl)CC1 [Compound 28b, 2,4-Dichloro-N-(3,5-dichloro-4-fluorophenyl)-5-((4-methylpiperazin-1-yl)sulfonyl)benzamide]	
none	poorly active	O=C(Nc1cc(Cl)c(Cl)c(Cl)c1)c1cc(S(=O)(=O)N2CCOCC2)c(Cl)cc1Cl [Compound 3d, 2,4-Dichloro-5-(morpholinosulfonyl)-N-(3,4,5-trichlorophenyl)-benzamide]	
none	failed to inhibit ATX	O=S(=O)(c1cc(-c2nc3cccc(F)c3o2)c(Cl)cc1Cl)N1CCOCC1 [Compound 7, 2-(2,4-Dichloro-5-(morpholinosulfonyl)phenyl)-7-fluorobenzo[d]-oxazole]	
none	poorly active	O=C(Nc1c(F)c(F)c(F)c(F)c1F)c1cc(S(=O)(=O)N2CCOCC2)c(Cl)cc1Cl [Compound 3c, 2,4-Dichloro-5-(morpholinosulfonyl)-N-(perfluorophenyl)-benzamide]	
none		CS(=O)(=O)N(C(=O)c1cc(NN2CCOCC2)c(Cl)cc1Cl)c1cc(F)c(F)c(F)c1 [Compound 26a, 2,4-Dichloro-N-(methylsulfonyl)-5-(morpholinoamino)-N-(3,4,5-trifluorophenyl)-benzamide]	

Molecule	pNP-TMP inhibition (human recombinant ATX [2])	ATX inhibitory activity (in words) (human recombinant ATX [1])	other results
O=S(=O)(c1cc(C(=S)Nc2ccc(F)c(F)c2)c(Cl)cc1Cl)N1CCOCC1 [Compound 13, 2,4-Dichloro-N-(3,4-difluorophenyl)-5-(morpholinosulfonyl)-benzothioamide]	none	retained similar inhibitory activity as the amide analogues	
4-(2,4-Dichloro-5-(morpholinosulfonyl)benzamido)-2,6-difluoro-benzoic Acid [Compound 4]	none	inactive	
O=S(=O)(c1cc(C(=S)Nc2cc(Cl)c(F)c(Cl)c2)c(Cl)cc1Cl)N1CCOCC1 [Compound 15, 2,4-Dichloro-N-(3,5-dichloro-4-fluorophenyl)-5-(morpholinosulfonyl)-benzothioamide]	none	retained similar inhibitory activity as the amide analogues	
O=S(=O)(c1cc(C(=S)Nc2cccc(F)c2)c(Cl)cc1Cl)N1CCOCC1 [Compound 12, 2,4-Dichloro-N-(3-fluorophenyl)-5-(morpholinosulfonyl)-benzothioamide]	none	retained similar inhibitory activity as the amide analogues	
O=S(=O)(c1cc(C(=S)Nc2cc(F)c(F)c(F)c2)c(Cl)cc1Cl)N1CCOCC1 [Compound 14, 2,4-Dichloro-5-(morpholinosulfonyl)-N-(3,4,5-trifluorophenyl)-benzothioamide]	none	retained similar inhibitory activity as the amide analogues	fold IC50 improvement relative to parent compound 3 (human recombinant ATX [1]; ATX, FS-3): 3 fold; mechanism (human recombinant ATX [1]): competitive; inhibition of A2058 cell invasion, screen at 10 μM [3]: as effective as 30; inhibition of A2058 cell invasion (in words) [3]: inhibit ATX-dependent invasion; also recorded: dose dependently decreased A2058 cell invasion; in vitro stability (in words) [4]: significant stability
